According to the EternaBench riboswitch data:

Test system: MS2 coat protein
Test: apparent Kd, MS2 coat protein; higher = weaker binding; RNA-MaP array; FMN 200 µM where present
Outline: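 Green signal was scaled to red-channel RNA signal and control-cluster median Fmax, and the apparent Kd was taken as the median of filtered per-cluster binding-curve fits. The binding series used SNAP-549-labelled MS2 coat protein from 0.7 or 1.5 nM, doubling to 3 µM, on designs transcribed by stalled E. coli RNA polymerase on Illumina sequencing-chip clusters. Each series ran without and then with constant ligand in 100 mM Tris-HCl pH 7.5, 80 mM KCl, 4 mM MgCl2, BSA, DTT, yeast tRNA and Tween-20.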

[1] = designed as: OFF switch for flavin mononucleotide, no ligand
[2] = ligand present: flavin mononucleotide, designed as: OFF switch for flavin mononucleotide
[3] = designed as: ON switch for flavin mononucleotide, no ligand
[4] = ligand present: flavin mononucleotide, designed as: ON switch for flavin mononucleotide

UGUGUAACGGAGGAUAUAGGACUUCAACGAAGACUAGAAGGCCGAACAUGAGGAUCACCCAUGUGGUCCUCCGU
apparent Kd [1]: 11.9 nM | apparent Kd [2]: 14.9 nM

UGUGUGUGGGCAGGAUAUGCAUGAAUAUGUAUGAUGUAGUGUGAUGUAACAUGAGGAUCACCCAUGUAGAAGGGCCGGUGUAUG
apparent Kd [1]: 94.5 nM | apparent Kd [2]: 122 nM

UGUGUUAUCGGAGGAUAUCGAUAUCAAACAUGAGGAUCACCCAUGUUGAGGAUCACCCAUGUCUACGAGAAGGCCGGCGUACUC
apparent Kd [3]: 45.2 nM | apparent Kd [4]: 50.6 nM

UGUGUUUUUGUGAGGAUAUACUGUUUGUUUUGUUUGUAGAAGGUACAUGAGGAUCACCCAUGUUGUGUUUGGUU
apparent Kd [1]: 37.5 nM | apparent Kd [2]: 29.2 nM

UGUUAAUUGUAGAAGGGUGACAUGAGGAUCACCCAUGUACUAAUGCGAUUUACGGCGCAUGUUCCACAGGAUAUACAGUUGAGU
apparent Kd [3]: 1270 nM | apparent Kd [4]: 274 nM

UGUUACUAGUAAGGAUAUACUUGCAAUUAGCUUGUAGAAGGUACAGUCUUUUGUAUAACAUGUUUACAUGAGGAUCACCCAUGU
apparent Kd [3]: 10.4 nM | apparent Kd [4]: 9.05 nM

UGUUGUAGUACAGGAUAUGCGGUGGAUUCGGACAUGAGGAUCACCCAUGUGCCUUUAUAACGUCUGCAGAAGGGUGAAAGAACG
apparent Kd [3]: 500 nM | apparent Kd [4]: 130 nM

UGUUGUAUUACAGGAUAUCUAUGAUUUUUAUCUAGAGAAGGGUAUUCACAUGAGGAUCACCCAUGUAUAUACGAGGAAGUUGUG
apparent Kd [3]: 31.2 nM | apparent Kd [4]: 30.6 nM

UGUUGUAUUACAGGAUAUCUAUUGUAUUUAUUUAGAGAAGGGUAUUCACAUGAGGAUCACCCAUGUAUAUACGAGGAAGUUGUG
apparent Kd [3]: 63.9 nM | apparent Kd [4]: 70.8 nM

UGUUGUGAACAGAACAUGAGGAUCACCCAUGUGCACUCGUGUAAGGAUAUACAAUCGUAUGGAAAGUAGAAGGUACUAAUUAUG
apparent Kd [4]: 120 nM

UUAAAUCAUGUAGGAUAUGCAUGGCGAAGCUACGCAGAAGGACAUGAGGAUCACCCAUGUUAUAGCUACCGAAUAAGGUGGCAA
apparent Kd [2]: 224 nM

UUAACACAUGAGGAUCACCCAUGUUAGGAUAUUGUGGUGGGAACAACUGGGAAACGCACGAGAAGGGACACACA
apparent Kd [1]: 35.7 nM | apparent Kd [2]: 26.2 nM

UUAAGGGACUGAGGAUAUACAUGAAUUAUGUUUGUAGAAGGCAGAUUGUUAGUUUAUUCACUAUACAUGAGGAUCACCCAUGUU
apparent Kd [1]: 25.1 nM | apparent Kd [2]: 20.6 nM

UUAAUCAUGUAGAAGGACGGAUAUUAAGAGAACGUAGGAUAUACAGAAGACAUGAGGAUCACCCAUGUGAACAUGGUACAUAGG
apparent Kd [1]: 241 nM | apparent Kd [2]: 62.5 nM

UUAAUUAAUUAAUUGCAGUUUACAUGAGGAUCACCCAUGUAUAAGGAUAUCGUCAGGAAUACUGACGAGAAGGUAUACAUCUGC
apparent Kd [1]: 19 nM | apparent Kd [2]: 31.8 nM

UUACAGGUUUAAGGCGUUCCCAGACAUGAGGAUCACCCAUGUAGAAGGACCGUAAGAAAUUUUCGGUAGGAUAUACAUUAAGGG
apparent Kd [1]: 28.6 nM | apparent Kd [2]: 29.2 nM

UUACAGUGCGGGUAGGAUAUGUAGGGUGGUACAUGAGGAUCACCCAUGUAUCCACCCUUCGACCGGCAGAAGGGCCUGUCACUGC
apparent Kd [3]: 14.3 nM | apparent Kd [4]: 14.3 nM

UUACUACAUGAGGAUCACCCAUGUCAGGAUAUUGUAUAUGCCUUGGAAUACGUGUUUACAAGAAGGGACUAUAU
apparent Kd [1]: 24.1 nM | apparent Kd [2]: 25.4 nM

UUACUAUAACAGAAGGGUAGAUAGUAUAUAAAUGCAGGAUAUGUUACAUGAGGAUCACCCAUGUUUCACCCACAUGAGGAUCAC
apparent Kd [1]: 28.5 nM | apparent Kd [2]: 40.7 nM

UUACUAUUGGAGAAGGGUCCAUCAUAUAGAAGGACAGGAUAUCCAACAUGAGGAUCACCCAUGUGUCACCCAUAUGAGGAUCAC
apparent Kd [1]: 41.4 nM | apparent Kd [2]: 82.2 nM

UUACUAUUGGAGAAGGGUCGAUCAUAUAGAAUGACAGGAUAUCCAACAUGAGGAUCACCCAUGUGUCACCCAUAUGAGGAUCAC
apparent Kd [1]: 34.3 nM | apparent Kd [2]: 52.4 nM

UUACUCAUGUAAGGAUAUGCAGCCGUUUCGGCUGCAGAAGGUACUAUAAUACAUGAGGAUCACCCAUGUCUUUUUAAAUUAGAC
apparent Kd [3]: 111 nM | apparent Kd [4]: 49.7 nM

UUAGAGGAUUAAGGAUAUGCAGAGAGAUUAUGCGCGUCGCGCACAUGAGGAUCACCCAUGUAAGAGCAGAAGGUAACUAUGAUC
apparent Kd [1]: 22.8 nM | apparent Kd [2]: 16.4 nM
